One may read the IC50 as the concentration that gives 50% inhibition. A higher IC50 goes with a need for much substance.

Bounds are passed on as bounds.

The test system of the assay is A2780. The assay is described as follows: Concentration required to inhibit 50% growth of A2780 human ovarian cancer cells. Type of assay: functional, cell-based. An outline of the steps: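 A2780 cells kept at 37 °C, 5% CO2, seeded at 1 × 10^4 cells per well, grown 72 h, then exposed for 24 h to complexes freshly dissolved in deionized water and diluted in RPMI to final 0.1, 1, 10 and 100 µM, in duplicate. Drug medium removed, cells washed with PBS, regrown in fresh medium and counted on day 7 by Coulter counter.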
Turning to CARBOPLATIN, the IC50 is 6 µM.
With CISPLATIN the figure was 0.5 µM.
With “[(nu6-C6H5C6H5)RuCl(N-ethylethylenediamine)]PF6” the figure was 6 µM.
As to “[(nu6-C6H5CO2CH3)RuCl(ethylenediamine)]PF6”, the IC50 was determined as 55 µM.
[(nu6-C6H6)RuCl(ethylenediamine)]PF6 registered an IC50 of 17 µM.
With [(nu6-C6H6)RuI(ethylenediamine)]PF6 the figure was 20 µM.
As for [(nu6-p-cymene)RuBr(CH3CN)2]PF6, the figure is above 150 µM.
With [(nu6-p-cymene)RuCl2(isonicotinamide)] the figure was above 150 µM; with “[(nu6-p-cymene)RuCl(ethylenediamine)]PF6”, 9 µM; with [(nu6-p-cymene)RuI(ethylenediamine)]PF6, 8 µM.

Source of the values: ChEMBL document CHEMBL1134657, “Inhibition of cancer cell growth by ruthenium(II) arene complexes” (J Med Chem, 2001).
